Only a selection was taken, and hits are over-represented in it overall.
Insulin prom act: activators of insulin promoter-driven GFP, primary screen, imaging, TRM-6 cells, eGFP reporter, cell count; plate-scaled: unstimulated 0, stimulated control 100; activation, % at 2 µM; actives 0.81% (n = 130,000); AID 1296, 2008;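 active means activation at 2 µM above a set limit, confirmed on inspection of the cell images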;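 further: share of cells whose green reporter signal exceeds an intensity cutoff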
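System: human fetal islet-derived TRM-6 cells with tamoxifen-inducible insulin promoter–eGFP reporter; input: seeding density of 1,000 cells per well; buffer or medium: Low-glucose (5.5 mM) medium with tamoxifen; incubation: compound exposure 48 h, 37 °C; measured by: high-content imaging of fixed cells with Hoechst nuclear stain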
Numbers without * were called inactive.

SMILES	Insulin prom act
O=C(NCC1CCCO1)NC1CCCCC1 (stereo not given)	-7
CC(C)OC(=O)CC12CN3CN(C1)CC(CC(=O)OC(C)C)(C3)C2=O	354
O=C(O)C1CCCCC1C(=O)NCc1ccc2c(c1)OCO2 (stereo not given)	-7
O=C(NCCc1ccccc1)c1ccc(-c2ccccc2C(F)(F)F)o1	5
CCC(Sc1ncnc2sc(C)c(C)c12)C(=O)OC (stereo not given)	7
O=C(O)C1CCCN1C(=O)Nc1ccccc1 (stereo not given)	121
Cc1ccc(Cn2nnc(C(=O)Nc3cc(C)ccc3C)c2N)cc1	6
CC(=O)N1C2CCCCC2S[C@H]2CCCCC21 (stereo not given in full)	200*
Cc1ccc(CSCCNC(=O)/C=C/c2ccc(Cl)cc2)cc1	3
Cc1ccc(C)c(NC(=O)Cn2nc([N+](=O)[O-])c(Br)c2C)c1	0
CCOC(=O)c1ccccc1NC(=O)Cn1cnc2c(cnn2-c2ccc(OC)cc2)c1=O	-75
CC1C2=C(CC(C)(C)CC2=O)NC2=C1C(=O)CC(C)(C)C2	-5
CCOc1ccccc1C(=O)Nc1cccc(-c2ccc3nncn3n2)c1	0
Nc1ccc(Cc2ccc(N)c(C(=O)O)c2)cc1C(=O)O	-2
O=C(Nc1ccc(Br)cc1)c1cnccn1	-3
O=C(Nc1cccc2oc(=O)ccc12)c1ccc([N+](=O)[O-])cc1[N+](=O)[O-]	0
Clc1cccc2c1Sc1ccccc1CC2N1CCNCC1 (stereo not given)	3
CC1(C)CN2C(=S)N(c3ccccc3)C(c3ccccc3)N2C1 (stereo not given)	3
Cc1ccc(C(=O)OCC(=O)Nc2ncc(C(F)(F)F)cc2Cl)cc1NC(=O)c1ccco1	8
CCNC(=S)Nc1cc(OCC)c(N2CCOCC2)cc1OCC	-8
CC(C)CNC(=O)CC(=O)NN=C1CCCC1	-7
CN1C2C=C3C(C#N)=C(N)C(C#N)(C#N)C(c4ccc(Br)cc4)C3C1CC2 (stereo not given)	281
Cc1nc2ccc(Cl)cc2c(-c2ccccc2F)c1CC(=O)O	9
Clc1cccc(/C=N/Nc2nnc(Cl)c3ccccc23)c1	9
CCN(CC)c1ccc(/C=C(/C#N)c2nc3ccc(C)cc3[nH]2)c(OC(C)C)c1	245*
SMILES	Insulin prom act
COc1cc(S(=O)(=O)Nc2cc(C)cc(C)c2)ccc1F	6
CC(C)(C)NC(=O)/C(=C\c1ccccc1F)NC(=O)c1ccc([N+](=O)[O-])cc1	0
O=C(Nc1ccc(OCC(=O)N2CCC(Cc3ccccc3)CC2)cc1)c1ccco1	-4
COc1cccc(/C=C/C(=O)c2ccc[nH]2)c1	-7
O=C(NCCCO)c1cc([N+](=O)[O-])cc2c1C=Cc1ccccc1O2	0
O=C(CCCN1C(=O)c2ccccc2C1=O)NC1=NCCS1	0
O=C1C(=O)c2ccc(-c3ccccc3)cc2-c2ccccc21	-27
COC(=O)c1ccccc1N1C(=O)C2C(C1=O)C1C=CC2C12CC2 (stereo not given)	164*
COc1ccc(N2C(=O)CC(Sc3nc4ccccc4s3)C2=O)cc1OC (stereo not given)	-7
COC(=O)COc1ccc(S(=O)(=O)Nc2ccc(C(N)=O)cc2)cc1C	3
CC1(C)CC(=O)C2=C(C1)N(c1ccccc1)C(=O)CC2c1ccc(O)cc1 (stereo not given)	7
OCc1nc2ccccc2n1CCCOc1ccccc1	-4
Clc1ccc(CN2C3=NCCCN3c3ccccc32)cc1	136*
CC(C)(C)NS(=O)(=O)c1cc(C(=O)O)ccc1Cl	-7
O=C(c1cc2sccc2n1Cc1ccccc1)N1CCc2ccccc21	0
O=S(=O)(NCc1cccnc1)c1ccc2c(c1)OCCO2	469*
Cc1nn(-c2ccccc2)c(C)c1C(=O)OCC(=O)N(C)C1CCS(=O)(=O)C1 (stereo not given)	0
CCCS(=O)(=O)N1CCN=C1SCc1ccc(C)cc1	0
O=C(COC(=O)c1ccccc1NS(=O)(=O)c1ccc(Cl)cc1)NCc1ccccc1	-7
CN(C)/C=N/c1nc2nccc(-c3cccc(Cl)c3)n2n1	0
CCOCCCn1c(=S)[nH]c2cc(C(=O)N3CCC(C(N)=O)(N4CCCCC4)CC3)ccc2c1=O	-7
Cc1nn(Cc2cccc(F)c2)c(C)c1NC(=O)c1c([N+](=O)[O-])c(C)nn1C	0
COc1ccccc1NS(=O)(=O)c1cc([N+](=O)[O-])ccc1N/N=C/c1c(C)[nH]c2ccccc12	260*
CCOC(=O)C1=C(N)N(c2ccccc2)C(=O)C1	-3
O=C(COC(=O)c1ccco1)NCc1cccs1	5
SMILES	Insulin prom act
Cc1cc(NC(=O)CSc2nc3c(c(=O)n2-c2ccc(Cl)cc2)SCC3)no1	6
CC1=C(C(=O)Nc2ccccc2)C(c2ccc(C(C)C)cc2)N2C(=O)CSC2=N1 (stereo not given)	3
CCOC(=O)c1cccc(NC(=O)CSc2nnc(-c3cccnc3)n2CC)c1	81*
O=c1c2ccccc2nnn1CSc1nnc(-c2cccs2)n1Cc1ccccc1	4
COc1ccc(C(F)(F)F)cc1N/C=C\c1nnnn1-c1ccccc1	5
COc1cccc(OCC(=O)Nc2ccc(OC)c(OC)c2)c1	0
Cc1ccc(-c2nnn(CC(=O)N(Cc3cccs3)C(C(=O)NCC3CCCO3)c3ccco3)n2)o1 (stereo not given)	117
CCOC(=O)C(C)Sc1ncnc2nc[nH]c12 (stereo not given)	513*
O=C1CCC(C(=O)Nc2cccc(S(=O)(=O)N3CCOCC3)c2)N1 (stereo not given)	0
CCOc1ccccc1-n1c(SCC(N)=O)nc2ccccc2c1=O	3
CCC(C)NS(=O)(=O)c1ccc(OCC(=O)Nc2ccc(F)cc2F)cc1 (stereo not given)	462*
CCOc1ccccc1C1C(C#N)=C(SCC(=O)OC)NC(=O)C1C(=O)OC (stereo not given)	3
CCCCOc1cccc(C(=O)N(Cc2cccs2)C2CCS(=O)(=O)C2)c1 (stereo not given)	112
Cn1nnnc1SCSc1nnnn1C	625*
COc1ccccc1N(CC(=O)Nc1cc(C)on1)S(=O)(=O)c1ccc(Cl)cc1	-3
Cc1cc2c(cc1C)NC(CC(=O)NCc1ccccc1)C(=O)N2 (stereo not given)	106
S=C(NCc1ccccc1)N1CCn2cccc2C1c1cccnc1 (stereo not given)	124*
CCCCN1C(=O)/C(=C/C=C2/CC(C)(C)CN2C)SC1=S	270*
O=C(CCCN1C(=O)CCC1=O)Nc1ccc(Br)cc1F	-7
COc1cc(/C=N/NC(=O)c2ccncc2)ccc1OC(=O)c1ccc([N+](=O)[O-])cc1	-100
COC(CNC(=O)c1ccc2c(c1)nc(C)n2-c1ccc(F)c(F)c1)OC	0
C/C(=N\O)C(=O)NCCCNCCCN(C)C	-3
CCCCNC(=S)N1CCn2cccc2C1c1ccccc1 (stereo not given)	0
CCOC(=O)c1c(-c2ccccc2)csc1NC(=O)CSc1nncs1	0

Source: PubChem BioAssay
